Laboratory results from publication PMC8805511 (Bioorganic & medicinal chemistry letters, 2021).
Like-named read-outs stand apart in the source and are kept apart here.

Columns and labels:
solubility = format: physicochemical; conditions: excluded from further study
[1] = T1/2 in mouse liver microsome assays; format: in vitro ADME; conditions: liver microsomes
Summary of the method: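 Test compound incubated with mouse liver microsomes at 37 °C. The amount of unmodified compound remaining was measured after 30 min as a single-point stability read. T1/2 (min) was calculated from these incubations. Dextromethorphan served as the positive control.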

[2] = mouse liver microsome stability, compound remaining after 30 minutes; format: in vitro ADME; conditions: unmodified compound remaining after incubation with mouse liver microsomes for 30 minutes at 37 °C
[3] = mouse liver microsome assays; cited from earlier work
tau = conditions: cited from earlier work
HeLaC3 cells = assay: total tau; format: cell-based; conditions: 24 h, Western blot

In the case of `CCn1c(=O)/c(=C2\Sc3c(Cl)cccc3N2C)s/c1=C\c1ccncc1` [Compound 17], the solubility (solubility) is reported as “poor solubility”.
Work on `CCn1c(=O)/c(=C2\Sc3ccc(Cl)cc3N2C)s/c1=C\c1ccccn1` [Compound 6] yielded a half-life [1] of roughly 20 min.
With `CCn1c(=O)/c(=C2\Sc3cccc(Cl)c3N2C)s/c1=C\c1ccncc1` [Compound 14] the solubility (solubility) was “poor solubility”.
Work on `CCn1c(=O)/c(=C2\Sc3cccc(Cl)c3N2C)s/c1=C\c1ccccn1` [Compound 5] yielded a half-life [1] of roughly 20 min.
In the case of `CCn1c(=O)/c(=C2\Sc3ccccc3N2C)s/c1=C\c1ccccn1` [YM-08], the “Percentage at T30min” value [2] is given as “below the limit of detection” and the half-life [3] is given as “less than three minutes”.
Molecule `CCn1c(=O)/c(=C2\Sc3cc(Cl)ccc3N2C)s/c1=C\c1ccncc1` [Compound 16] has a half-life [1] of roughly 20 min.
In the case of YM-01, the “concentration promoting tau degradation” value (tau) is given as ~ 1 μM.
For `CCn1c(=O)/c(=C2\Sc3ccc(Cl)cc3N2C)s/c1=C\c1ccncc1` [Compound 15], the “cellular stress (levels of Hsp72 and Hsp90)” value (HeLaC3 cells) was “did not activate cellular stress”.
